How the values were obtained:
[1] = system: Rattus norvegicus; experiment: Toxicity in overnight fasted Sprague-Dawley rat assessed as induction of insulin resistance at 0.2 to 1.6 ug/kg/min administered as infusion for 30 mins; conditions: in vivo, iv, 0.5 h
[2] = target: T1, A-type voltage-gated potassium channel KCND3 (Homo sapiens, UniProt Q9UK17); experiment: Inhibition of human KV4.3 expressed in CHO cells at 31.6 uM by patch clamp assay; format: cell-based
T1 sequence (Q9UK17 whole entry): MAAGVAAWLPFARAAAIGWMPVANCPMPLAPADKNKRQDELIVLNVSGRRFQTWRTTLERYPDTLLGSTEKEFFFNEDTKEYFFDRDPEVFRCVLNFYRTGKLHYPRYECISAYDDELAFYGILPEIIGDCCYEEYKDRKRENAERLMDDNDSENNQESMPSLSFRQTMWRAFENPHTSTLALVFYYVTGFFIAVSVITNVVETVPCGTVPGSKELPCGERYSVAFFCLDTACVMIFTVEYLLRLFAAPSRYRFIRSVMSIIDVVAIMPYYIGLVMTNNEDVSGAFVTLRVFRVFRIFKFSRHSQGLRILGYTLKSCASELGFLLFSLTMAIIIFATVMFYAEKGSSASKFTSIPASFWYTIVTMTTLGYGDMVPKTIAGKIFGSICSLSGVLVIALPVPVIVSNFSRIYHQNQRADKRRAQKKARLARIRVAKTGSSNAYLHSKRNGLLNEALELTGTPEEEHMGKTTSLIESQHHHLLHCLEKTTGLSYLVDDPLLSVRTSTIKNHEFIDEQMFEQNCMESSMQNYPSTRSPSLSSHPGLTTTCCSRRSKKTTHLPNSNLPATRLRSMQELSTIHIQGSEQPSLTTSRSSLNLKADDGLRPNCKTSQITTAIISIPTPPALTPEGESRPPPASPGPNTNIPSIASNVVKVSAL

[3] = target: Voltage-gated inwardly rectifying potassium channel KCNH2 (Homo sapiens, UniProt Q12809); experiment: Inhibition of human ERG expressed in CHO cells at 31.6 uM by patch clamp assay; format: cell-based
[4] = Lipophilicity, log D of the compound at pH 7.4 by HPLC analysis; format: physicochemical; conditions: buffer
Outline: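 LogD measured at pH 7.4 by HPLC.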

[5] = target: Phosphatidylinositol 4,5-bisphosphate 3-kinase catalytic subunit alpha isoform (Homo sapiens, UniProt P42336); experiment: Inhibition of human recombinant His6-tagged PI3K p110alpha expressed in baculovirus infected cells using DiC8-PI(4,5)P2 as substrate after 20 mins by AlphaScreen assay
[6] = system: Canis familiaris; experiment: Ex-vivo antiplatelet activity in iv dosed Beagle dog whole blood assessed as inhibition of ADP-induced platelet aggregation administered as bolus infusion for 1 min followed by continuous infusion for 29 mins; format: functional, organism-based; conditions: Canis lupus familiaris
Outline: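 Anaesthetized, intubated, ventilated beagles (N = 2). Femoral artery intima damaged and flow reduced to give cyclic flow reductions. Control period vehicle iv (30% cyclodextrin). Then 5 ascending 30-min periods, each a bolus over 1 min plus continuous infusion for 29 min. Tongue incision bleeding time from 15 min, capped at 15 min. Blood at 20 min for ex vivo aggregation and plasma level. EC50 fitted sigmoidally; EC_BT:2 from an exponential fit.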

Chain of Voltage-gated inwardly rectifying potassium channel KCNH2 (Q12809 whole entry): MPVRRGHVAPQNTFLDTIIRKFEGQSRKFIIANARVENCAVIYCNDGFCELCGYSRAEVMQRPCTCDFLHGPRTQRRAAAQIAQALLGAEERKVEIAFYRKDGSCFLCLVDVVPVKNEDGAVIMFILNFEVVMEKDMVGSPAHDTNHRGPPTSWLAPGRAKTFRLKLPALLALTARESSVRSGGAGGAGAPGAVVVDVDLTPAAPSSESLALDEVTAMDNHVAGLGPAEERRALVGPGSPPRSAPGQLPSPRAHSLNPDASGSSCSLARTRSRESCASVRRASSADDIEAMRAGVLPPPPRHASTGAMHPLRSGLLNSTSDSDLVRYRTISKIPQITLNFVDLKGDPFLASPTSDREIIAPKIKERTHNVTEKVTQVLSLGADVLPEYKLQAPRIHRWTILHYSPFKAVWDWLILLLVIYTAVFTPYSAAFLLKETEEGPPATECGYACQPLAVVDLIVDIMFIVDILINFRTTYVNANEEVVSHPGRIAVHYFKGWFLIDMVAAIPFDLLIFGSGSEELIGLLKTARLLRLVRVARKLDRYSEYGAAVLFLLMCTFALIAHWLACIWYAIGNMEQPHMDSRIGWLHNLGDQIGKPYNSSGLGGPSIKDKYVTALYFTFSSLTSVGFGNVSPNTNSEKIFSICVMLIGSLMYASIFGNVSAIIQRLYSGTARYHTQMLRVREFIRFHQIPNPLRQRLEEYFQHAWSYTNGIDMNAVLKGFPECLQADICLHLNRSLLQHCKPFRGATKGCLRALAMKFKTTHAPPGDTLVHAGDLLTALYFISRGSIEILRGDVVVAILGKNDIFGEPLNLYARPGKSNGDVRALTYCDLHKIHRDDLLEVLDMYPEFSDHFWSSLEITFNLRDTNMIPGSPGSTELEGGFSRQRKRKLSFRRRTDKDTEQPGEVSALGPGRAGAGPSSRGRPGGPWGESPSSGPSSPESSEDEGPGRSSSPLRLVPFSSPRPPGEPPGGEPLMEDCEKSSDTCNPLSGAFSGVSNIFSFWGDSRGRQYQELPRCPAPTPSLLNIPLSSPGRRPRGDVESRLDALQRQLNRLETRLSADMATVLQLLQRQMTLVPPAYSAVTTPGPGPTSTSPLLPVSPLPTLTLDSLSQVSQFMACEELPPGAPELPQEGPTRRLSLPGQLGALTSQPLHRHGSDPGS
Chain of Phosphatidylinositol 4,5-bisphosphate 3-kinase catalytic subunit alpha isoform (P42336 whole entry, the tested form may be a part, canonical isoform): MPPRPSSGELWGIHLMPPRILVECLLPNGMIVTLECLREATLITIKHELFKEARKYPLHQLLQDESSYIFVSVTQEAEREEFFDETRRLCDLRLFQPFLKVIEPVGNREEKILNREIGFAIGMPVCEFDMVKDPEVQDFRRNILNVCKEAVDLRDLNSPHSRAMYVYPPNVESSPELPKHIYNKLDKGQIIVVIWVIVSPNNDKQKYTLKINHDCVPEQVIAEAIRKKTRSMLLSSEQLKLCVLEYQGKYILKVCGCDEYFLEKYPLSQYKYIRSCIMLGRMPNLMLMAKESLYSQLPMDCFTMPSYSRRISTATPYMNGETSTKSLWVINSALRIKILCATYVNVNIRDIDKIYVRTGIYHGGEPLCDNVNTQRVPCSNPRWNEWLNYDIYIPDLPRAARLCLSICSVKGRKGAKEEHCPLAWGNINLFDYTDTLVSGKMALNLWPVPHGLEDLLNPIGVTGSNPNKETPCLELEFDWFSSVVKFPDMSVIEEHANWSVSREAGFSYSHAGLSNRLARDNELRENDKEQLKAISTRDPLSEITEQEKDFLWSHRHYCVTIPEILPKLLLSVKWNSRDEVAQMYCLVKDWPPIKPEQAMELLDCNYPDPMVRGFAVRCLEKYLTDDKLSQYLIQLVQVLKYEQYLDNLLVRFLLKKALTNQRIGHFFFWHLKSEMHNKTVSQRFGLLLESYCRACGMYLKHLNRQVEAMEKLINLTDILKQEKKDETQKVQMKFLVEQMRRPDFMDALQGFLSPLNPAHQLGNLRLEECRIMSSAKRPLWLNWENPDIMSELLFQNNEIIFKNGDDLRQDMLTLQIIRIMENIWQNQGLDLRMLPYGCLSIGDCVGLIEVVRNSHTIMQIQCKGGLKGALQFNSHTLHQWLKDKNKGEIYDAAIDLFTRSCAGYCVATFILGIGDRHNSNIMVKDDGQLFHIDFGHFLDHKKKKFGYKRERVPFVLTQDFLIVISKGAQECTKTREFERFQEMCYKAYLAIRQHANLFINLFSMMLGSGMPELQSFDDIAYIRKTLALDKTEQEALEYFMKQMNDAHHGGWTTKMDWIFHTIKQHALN

inhibition (INH) [2]: Not Active
logD [4]: 1.9
IC50 [5]: 27.2 µM
EC50 [6]: 1.1 µM
Structure (SMILES): C[C@H]1CN(c2cc(N(CCO)Cc3cccc4ccccc34)[nH]c(=O)n2)CCO1
Activity [1]: Non-toxic
inhibition (INH) [3]: Not Active
inhibition [6]: Dose-dependent effect

— ChEMBL document CHEMBL2163325, “Discovery of phosphoinositide 3-kinases (PI3K) p110β isoform inhibitor 4-[2-hydroxyethyl(1-naphthylmethyl)amino]-6-[(2S)-2-methylmorpholin-4-yl]-1H-pyrimidin-2-one, an effective antithrombotic agent without associated bleeding and insulin resistance” (Bioorg Med Chem Lett, 2012)
